The record followed here is ChEMBL document CHEMBL1138784, “Rational design, synthesis, and biological evaluation of bis(pyrimido[5,6,1-de]acridines) and bis(pyrazolo[3,4,5-kl]acridine-5-carboxamides) as new anticancer agents” (J Med Chem, 2004).

Structures are written as SMILES.

For one assay, the system named is Nucleic Acid. Put plainly: Binding site preference is determined as the ratio of Poly (dA-dT)2 to Poly (dG-dC)2. Type of assay: nucleic-acid assay. The method in brief: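 Ethidium displacement fluorometry at pH 7.0 (10 mM Na2HPO4, 10 mM NaH2PO4, 1 mM EDTA) with 1.26 μM ethidium bromide and 1 μM [poly(dA-dT)]2 or [poly(dG-dC)]2, 20 °C. Ex 546 nm, em 595 nm, drug added serially from a DMSO stock. Preference taken from the [AT]/[GC] ratio of C50 values, counted significant only below 0.7 or above 1.3.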

The next assay has as its system HT-29. Put plainly: Cytotoxicity is determined as the concentration required to inhibit the growth of human colon adenocarcinoma (HT-29) cell line. The class given is functional, cell-based.

With `CN(C)CCn1c(=O)c2ccc(NCCCCCCCCCCCCNc3ccc4c(=O)n(CCN(C)C)c(=O)n5c6ccccc6c(=O)c3c45)c3c(=O)c4ccccc4n(c1=O)c23`, the Binding site preference with Nucleic Acid came to 12. The compound also gave an IC50 with HT-29 of 3500 nM.

Regarding `CN(C)CCNc1ccc(C(=O)NCCCN(C)CCCNC(=O)c2ccc(NCCN(C)C)c3c(O)c4cc(O)ccc4nc23)c2nc3ccc(O)cc3c(O)c12`, the Binding site preference with Nucleic Acid was determined as 1.6. Inhibition with HT-29 was half-maximal at 800 nM (IC50).

As to `COc1ccc2c(c1)-c1nn(CCN(C)C)c3ccc(C(=O)NCCN(C)CCNC(=O)c4ccc5c6c(c7cc(OC)ccc7nc46)NN5CCN(C)C)c(c13)N2`, the Binding site preference with Nucleic Acid is 2.8. The compound further displayed a 50% inhibitory concentration (IC50) in the assay with HT-29 of 150 nM.

`CN(C)CCNC(=O)c1ccc(NCCCN(C)CCCNc2ccc(C(=O)NCCN(C)C)c3nc4ccc(O)cc4c(O)c23)c2c(O)c3cc(O)ccc3nc12`: in the assay on Nucleic Acid, the Binding site preference stood at 1.8. The compound also registered an IC50 in the assay on HT-29 of 6900 nM.

On to `CN(C)CCN1Nc2c3cc(O)ccc3nc3c(C(=O)NCCN(C)CCNC(=O)c4ccc5c6c(c7cc(O)ccc7nc46)NN5CCN(C)C)ccc1c23`, for which the Binding site preference in the assay on Nucleic Acid turned out to be 2.8. Also, the IC50 in the assay on HT-29 is greater than 10000 nM.

Turning to `CN(C)CCNC(=O)c1ccc(NCCCN(C)CCCNc2ccc(C(=O)NCCN(C)C)c3nc4ccccc4c(O)c23)c2c(O)c3ccccc3nc12`, the midpoint of inhibition with HT-29, the IC50, lay at 0.43 nM.

With `CN(C)CCNc1ccc(C(=O)NCCCN(C)CCCNC(=O)c2ccc(NCCN(C)C)c3c(=O)c4ccccc4[nH]c23)c2[nH]c3ccccc3c(=O)c12`, in the assay with Nucleic Acid, the Binding site preference is 10. Further, in the assay on HT-29, 57 nM corresponded to half-maximal inhibition (IC50).

For `CN(C)CCNC(=O)c1ccc2c3c(c4cc(O)ccc4nc13)NN2CCN(C)C`, the Binding site preference with Nucleic Acid came to 5.1.

Consider `CN(C)CCn1c(=O)c2ccc(NCCCNc3ccc4c(=O)n(CCN(C)C)c(=O)n5c6ccccc6c(=O)c3c45)c3c(=O)c4ccccc4n(c1=O)c23`, for which, in the assay with Nucleic Acid, the Binding site preference was determined as 8.9. The IC50 with HT-29 is 390 nM.

`COc1ccc2c(c1)c(=O)c1c(NCCN(C)CCNc3ccc4c(=O)n(CCN(C)C)c(=O)n5c6ccc(OC)cc6c(=O)c3c45)ccc3c(=O)n(CCN(C)C)c(=O)n2c31` had an IC50 in the assay on HT-29 of 720 nM.

Turning to `COc1ccc2nc3c(C(=O)NCCN(C)C)ccc(NCCCN(C)CCCNc4ccc(C(=O)NCCN(C)C)c5nc6ccc(OC)cc6c(O)c45)c3c(O)c2c1`, the Binding site preference in the assay on Nucleic Acid came to 1.9. This compound gave an IC50 with HT-29 of 39 nM.

On to `COc1ccc2nc3c(C(=O)NCCCN(C)CCCNC(=O)c4ccc(NCCN(C)C)c5c(O)c6cc(OC)ccc6nc45)ccc(NCCN(C)C)c3c(O)c2c1`, for which the Binding site preference in the assay on Nucleic Acid amounted to 2.5. The compound also had an IC50 in the assay on HT-29 of 2 nM.

For the compound `CN(C)CCN1Nc2c3ccccc3nc3c(C(=O)NCCN(C)CCNC(=O)c4ccc5c6c(c7ccccc7nc46)NN5CCN(C)C)ccc1c23`, the Binding site preference with Nucleic Acid was determined as 4.3. Besides, it took 360 nM to reach half-maximal inhibition in the assay on HT-29 (IC50).

The compound `CN(C)CCNC(=O)c1ccc(NCCCN(C)CCCNc2ccc(C(=O)NCCN(C)C)c3nc4ccc([N+](=O)[O-])cc4c(O)c23)c2c(O)c3cc([N+](=O)[O-])ccc3nc12` returned an IC50 in the assay with HT-29 of less than 0.1 nM.

Consider `CN(C)CCNC(=O)c1ccc2c3c(c4ccccc4nc13)NN2CCN(C)C`, for which the Binding site preference with Nucleic Acid came to 3.4.

As to `COc1cc2c(=O)c3c(NCCCN(C)CCCNc4ccc5c(=O)n(CCN(C)C)c(=O)n6c7cc(OC)c(OC)cc7c(=O)c4c56)ccc4c(=O)n(CCN(C)C)c(=O)n(c2cc1OC)c43`, the Binding site preference with Nucleic Acid amounted to 4.6. Also, in the assay on HT-29, 250 nM corresponded to half-maximal inhibition (IC50).

For the compound `CN(C)CCn1c(=O)c2ccc(NCCN(C)CCNc3ccc4c(=O)n(CCN(C)C)c(=O)n5c6ccccc6c(=O)c3c45)c3c(=O)c4ccccc4n(c1=O)c23`, the Binding site preference in the assay with Nucleic Acid worked out at 4.3. Also, the IC50 in the assay on HT-29 is 110 nM.

For the compound `CN(C)CCn1c(=O)c2ccc(NCCCCCCNc3ccc4c(=O)n(CCN(C)C)c(=O)n5c6ccccc6c(=O)c3c45)c3c(=O)c4ccccc4n(c1=O)c23`, the Binding site preference in the assay on Nucleic Acid worked out at 30. Also, in the assay on HT-29, the IC50 turned out to be 43 nM.

Turning to `COc1ccc2c(c1)-c1nn(CCN(C)C)c3ccc(C(=O)NCCN(C)C)c(c13)N2`, in the assay on Nucleic Acid, the Binding site preference came to 1.6.
